Here are results for 14 compounds from ChEMBL document CHEMBL2034888, “Synthesis, anticonvulsant activity, and neuropathic pain-attenuating activity of N-benzyl 2-amino-2-(hetero)aromatic acetamides” (Bioorg Med Chem, 2012).

Where only a bound is given, the exact number is not on record here.

Data set [1] in a line: Neurotoxicity in ip dosed albino CF-1 mouse by rotorod test. To be noted: in vivo. The class given is toxicity, organism-based.
In data set [2] the test system is Mus musculus. Put plainly: Anticonvulsant activity in ip dosed albino CF-1 mouse assessed as protection against maximal electroshock-induced seizure. The data set is classed as functional. The note with it: albino CF-1, ip. (In the maximal electroshock model the usual endpoint is tonic extension of the hind limbs.)
Data set [3] concerns Mus musculus. Kind of data set: Toxicity in ip dosed NMRI mouse assessed as tremors at 90 mg/kg, ip after 30 mins. The data set is classed as organism-based. Details: dose 90 mg/kg, route intraperitoneal. The note with it: in vivo, 0.5 h. The method, boiled down: (§1)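 Adult male NMRI mice were dosed ip. Whole-animal pharmacological observation was made at the stated mg/kg dose, recording tremors, convulsions, writhing, impaired gait or mortality. Timing was 30 min post-dose.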

In data set [4] the test system is Mus musculus. Put plainly: Anticonvulsant activity in ip dosed NMRI mouse assessed as protection against maximal electroshock-induced seizure after 30 mins postdose. The data set is classed as functional. The note with it: 0.5 h; for minimal effective dose: read-out: MED. The method, boiled down: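 Adult male NMRI mice given compound intraperitoneally; maximal electroshock seizure test run 30 min after dosing. Where a dose–response was run, ED50 in mg/kg was derived. Otherwise a minimal active dose was reported, or the percentage of mice protected at a single dose.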

Data set [5] relates to Mus musculus. Kind of data set: Anticonvulsant activity in ip dosed NMRI mouse assessed as protection against 6 Hz psychomotor seizure after 30 mins. The class given is functional. The note with it: 0.5 h. The method, boiled down: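 Adult male NMRI mice dosed ip. Psychomotor seizures were induced by 6 Hz stimulation at 44 mA, 30 min after administration. ED50 in mg/kg was derived where determinable, otherwise a minimal active dose was reported.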

Data set [6] relates to Mus musculus. Put plainly: Antinociceptive activity in NMRI mouse neuropathic pain model assessed as protection against formalin-induced nociceptive behaviour at 90 mg/kg, ip after 30 mins. The data set is classed as functional. The note with it: route intraperitoneal. The method, boiled down: (§2)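 Formalin test in adult male NMRI mice used as a prescreen for pain attenuation, 30 min after ip administration. ED50 in mg/kg was derived where possible. Otherwise the percent protected after a single stated dose was reported.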

For data set [7], the system named is Mus musculus. Kind of data set: Protective index, ratio of TD50 for NMRI mouse to ED50 for antinociceptive activity in ip dosed NMRI mouse neuropathic pain model. The class given is functional.
The subject of data set [8] is Mus musculus. Kind of data set: Protective index, ratio of TD50 for NMRI mouse to ED50 for anticonvulsant activity in ip dosed NMRI mouse by maximal electroshock seizure test. The data set is classed as functional.
Data set [9] in a line: Neurotoxicity in ip dosed NMRI mouse after 30 mins by rotorod test. The data set is classed as toxicity, organism-based. The note with it: in vivo. In short, it runs like this:
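Neurological impairment was scored by rotorod in adult male NMRI mice 30 min after ip dosing. TD50 in mg/kg was derived where possible, otherwise the maximal tolerated dose was given.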

Data set [10] has as its system Mus musculus. Put plainly: Antinociceptive activity in ip dosed NMRI mouse neuropathic pain model assessed as protection against formalin-induced nociceptive behaviour after 30 mins. The data set is classed as functional. To be noted: 0.5 h. In short, it runs like this: as §2
Data set [11] deals with Mus musculus. Kind of data set: Toxicity in ip dosed NMRI mouse assessed as convulsions at 160 mg/kg, ip after 30 mins. The data set is classed as organism-based. More on the design: dose 160 mg/kg, route intraperitoneal. To be noted: in vivo, 0.5 h. The method, boiled down:
as §1

The subject of data set [12] is Mus musculus. Kind of data set: Toxicity in ip dosed NMRI mouse assessed as mortality at 140 mg/kg, ip after 30 mins. The class given is organism-based. Details: dose 140 mg/kg, route intraperitoneal. The note with it: in vivo, 0.5 h. The method, boiled down: (§3)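 Adult male NMRI mice dosed intraperitoneally. Whole-animal pharmacological observation at the listed mg/kg dose, with convulsions and mortality recorded as signs. This was done alongside MES, 6 Hz (44 mA) psychomotor seizure, formalin and rotorod testing, which were read 30 min after ip dosing.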

Data set [13] has as its system Mus musculus. Kind of data set: Toxicity in ip dosed NMRI mouse assessed as convulsions at 77 mg/kg, ip after 30 mins. The data set is classed as organism-based. Details: dose 77 mg/kg, route intraperitoneal. To be noted: in vivo, 0.5 h. The method, boiled down: as §1
The subject of data set [14] is Mus musculus. Kind of data set: Antinociceptive activity in NMRI mouse neuropathic pain model assessed as protection against formalin-induced nociceptive behaviour at 24 mg/kg, ip after 30 mins. The class given is functional. The note with it: route intraperitoneal. The method, boiled down: as §2
The nature of data set [15]: Ratio of drug level in brain to plasma in mouse. The note with it: brain and plasma, read-out: BPR. The data set is classed as ADME, organism-based.
Data set [16] concerns Mus musculus. Put plainly: Toxicity in ip dosed NMRI mouse assessed as convulsions at 105 mg/kg, ip after 30 mins. The class given is organism-based. More on the design: dose 105 mg/kg, route intraperitoneal. To be noted: in vivo, 0.5 h. In short, it runs like this:
as §3

In data set [17] the test system is Mus musculus. Kind of data set: Toxicity in ip dosed NMRI mouse assessed as mortality at 105 mg/kg, ip after 30 mins. The class given is organism-based. More on the design: dose 105 mg/kg, route intraperitoneal. The note with it: in vivo, 0.5 h. The method, boiled down:
as §3

Data set [18] has as its system Mus musculus. Put plainly: Toxicity in ip dosed NMRI mouse assessed as mortality at 110 mg/kg, ip after 30 mins. The class given is organism-based. More on the design: dose 110 mg/kg, route intraperitoneal. The note with it: in vivo, 0.5 h. In short, it runs like this: as §3
Data set [19] deals with Mus musculus. Kind of data set: Toxicity in ip dosed NMRI mouse assessed as writhings at 59 mg/kg, ip after 30 mins. The class given is organism-based. Details: dose 59 mg/kg, route intraperitoneal. The note with it: in vivo, 0.5 h. In short, it runs like this: as §1
(In general: In writhing tests, fewer writhes than in controls are read as antinociception.)

In data set [20] the test system is Mus musculus. Put plainly: Antinociceptive activity in NMRI mouse neuropathic pain model assessed as protection against formalin-induced nociceptive behaviour at 110 mg/kg, ip after 30 mins. The class given is functional. To be noted: route intraperitoneal. In short, it runs like this:
as §2

Data set [21] deals with Mus musculus. Put plainly: Toxicity in ip dosed NMRI mouse assessed as tremors at 59 mg/kg, ip after 30 mins. The data set is classed as organism-based. Details: dose 59 mg/kg, route intraperitoneal. To be noted: in vivo, 0.5 h. In short, it runs like this: as §1
Data set [22] relates to Mus musculus. Put plainly: Toxicity in ip dosed NMRI mouse assessed as convulsions at 110 mg/kg, ip after 30 mins. The data set is classed as organism-based. Details: dose 110 mg/kg, route intraperitoneal. To be noted: in vivo, 0.5 h. In short, it runs like this: as §3

The term TD50 denotes the 50% point of the dose-response relation for the toxic effect studied. A higher TD50 goes with lower toxicity. One may read the ED50 as the dose at which the effect has come halfway, by size or by number of responders. In data set [1], `CC(=O)NC(C(=O)NCc1ccccc1)c1cc2ccccc2o1` (racemic) registered a TD50 of 100 mg/kg. Besides, the ED50 in the data set with Mus musculus [2] was 100 mg/kg.
On to `CC(=O)NC(C(=O)NCc1ccccc1)c1ccc2ccccc2c1` (racemic), for which the TD50 in [1] was above 300 mg/kg. In addition, the 50% effective dose (ED50) in the data set with Mus musculus [2] is above 300 mg/kg.
Turning to `NC(C(=O)NCc1ccccc1)c1cc2ccccc2o1` (racemic), the figures for the Activity entry in the data set on Mus musculus [3] and in the data set with Mus musculus [6] were “Toxic” and 31%, respectively. Besides, the ED50 in the data set on Mus musculus [4] was 90 mg/kg; in the data set with Mus musculus [5], above 120 mg/kg.
Consider `NC(C(=O)NCc1ccccc1)c1cccs1` (racemic), for which the figures for the “Ratio TD50/ED50” value in the data set on Mus musculus [7] and in the data set with Mus musculus [8] were below 1.1 and below 0.8, respectively. Moreover, the minimal effective dose in the data set with Mus musculus [4] came out at 68 mg/kg. In addition, the median effective dose (ED50) in the data set with Mus musculus [5] was above 91 mg/kg; in the data set on Mus musculus [10] it was 48 mg/kg. In data set [9], this compound yielded an MTD at 0.5 h of 51 mg/kg. The Activity result in the data set on Mus musculus [11] was “Toxic”.
For `NC(C(=O)NCc1ccccc1)c1nccs1` (racemic), the figures for the “Ratio TD50/ED50” value in the data set on Mus musculus [7] and in the data set on Mus musculus [8] were below 3.1 and below 2.1, respectively. For the same compound, the ED50 in the data set with Mus musculus [4] is 67 mg/kg; in the data set on Mus musculus [5], above 140 mg/kg; in the data set on Mus musculus [10], 45 mg/kg. Further, the MTD at 0.5 h in data set [9] was determined as 140 mg/kg.
Regarding `NC(C(=O)NCc1ccccc1)c1cc2ccccc2s1` (racemic), the ED50 in the data set with Mus musculus [4] is 120 mg/kg; with Mus musculus [5], above 170 mg/kg; in the data set with Mus musculus [10], 66 mg/kg.
Consider `NC(C(=O)NCc1ccccc1)c1ccccc1` (racemic), for which the results for the Activity result with Mus musculus [12], in the data set with Mus musculus [13] and in the data set with Mus musculus [14] were “Toxic”, “Toxic” and 37%, respectively. The “Ratio TD50/ED50” value in the data set on Mus musculus [7] is above 1.2; with Mus musculus [8], above 1.7. The ED50 was above 30 mg/kg with Mus musculus [4] and above 43 mg/kg with Mus musculus [5]. The same compound displayed a TD50 at 0.5 h in [9] of 51 mg/kg.
As to `NC(C(=O)NCc1ccccc1)c1ccccn1` (racemic), the Kp in [15] was 2.7. The minimal effective dose in the data set on Mus musculus [4] came out at 100 mg/kg. Besides, the ED50 in the data set with Mus musculus [5] is above 100 mg/kg; in the data set with Mus musculus [10] it was 33 mg/kg. In data set [9], this compound returned an MTD at 0.5 h of 180 mg/kg.
With `NC(C(=O)NCc1ccccc1)c1cccnc1` (racemic), the minimal effective dose with Mus musculus [4] came to 120 mg/kg. Moreover, the 50% effective dose (ED50) is above 210 mg/kg with Mus musculus [5] and 74 mg/kg with Mus musculus [10].
Consider `NC(C(=O)NCc1ccccc1)c1ccncc1` (racemic), for which, in the data set with Mus musculus [4], the minimal effective dose worked out at 210 mg/kg. Further, the ED50 with Mus musculus [5] was above 120 mg/kg; in the data set on Mus musculus [10], 67 mg/kg.
With `NC(C(=O)NCc1ccccc1)c1cnccn1` (racemic), the “Ratio TD50/ED50” value in the data set on Mus musculus [7] is reported as above 1; with Mus musculus [8], above 1.9. Also, the results for the median effective dose (ED50) in the data set on Mus musculus [4] and in the data set with Mus musculus [10] were 85 mg/kg and above 160 mg/kg, respectively. Besides, the minimal effective dose in the data set on Mus musculus [5] (read-out: MED) was found to be 28 mg/kg. For the same compound, the TD50 at 0.5 h in data set [9] was above 160 mg/kg.
Regarding `NC(C(=O)NCc1ccccc1)c1cccc2ccccc12` (racemic), the 50% effective dose (ED50) in the data set with Mus musculus [4] was above 69 mg/kg; in the data set on Mus musculus [5] it was above 59 mg/kg; with Mus musculus [10], above 33 mg/kg. In addition, the Activity entry with Mus musculus [16] and in the data set on Mus musculus [17] was “Toxic” throughout.
As for `NC(C(=O)NCc1ccccc1)c1nccc2ccccc12` (racemic), the figures for the 50% effective dose (ED50) in the data set on Mus musculus [4], in the data set on Mus musculus [5] and with Mus musculus [10] were above 52 mg/kg, above 93 mg/kg and 29 mg/kg, respectively.
For `NC(C(=O)NCc1ccccc1)c1ccc2ccccc2c1` (racemic), the Activity entry in the data set with Mus musculus [18] is given as “Toxic”; in the data set on Mus musculus [19] it was “Toxic”; in the data set with Mus musculus [20] it was 100%; in the data set on Mus musculus [21], “Toxic”; with Mus musculus [22] it was “Toxic”. Also, the values for the median effective dose (ED50) in the data set on Mus musculus [4], with Mus musculus [5] and with Mus musculus [10] were 45 mg/kg, above 110 mg/kg and below 110 mg/kg, respectively. The “Ratio TD50/ED50” value with Mus musculus [8] is below 2.4. Besides, the TD50 at 0.5 h in data set [9] turned out to be 110 mg/kg.
